The subject of one experiment is LPS-stimulated BV2 cells. In words: NO, TNF-α and IL-1β production in LPS-stimulated BV2 microglial cells. Conditions: LPS 100 ng/mL, 24 h. In kind it is cell-based. The method, boiled down: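 BV2 microglia were grown 48 h at 37 °C, then pre-treated with test compound for 6 h at 37 °C under 5% CO2, with 0.5% DMSO as vehicle. Medium was replaced by DMEM containing LPS 100 ng/mL (final) for 24 h at 37 °C. NO in the medium was measured with a nitric oxide assay kit; TNF-α and IL-1β by ELISA. Data are mean ± SD of ≥3 independent experiments, compared by Student's t-test.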

The target in the next experiment is T1, hMAO-A (Homo sapiens, UniProt P21397).
T1 sequence (P21397 1-527): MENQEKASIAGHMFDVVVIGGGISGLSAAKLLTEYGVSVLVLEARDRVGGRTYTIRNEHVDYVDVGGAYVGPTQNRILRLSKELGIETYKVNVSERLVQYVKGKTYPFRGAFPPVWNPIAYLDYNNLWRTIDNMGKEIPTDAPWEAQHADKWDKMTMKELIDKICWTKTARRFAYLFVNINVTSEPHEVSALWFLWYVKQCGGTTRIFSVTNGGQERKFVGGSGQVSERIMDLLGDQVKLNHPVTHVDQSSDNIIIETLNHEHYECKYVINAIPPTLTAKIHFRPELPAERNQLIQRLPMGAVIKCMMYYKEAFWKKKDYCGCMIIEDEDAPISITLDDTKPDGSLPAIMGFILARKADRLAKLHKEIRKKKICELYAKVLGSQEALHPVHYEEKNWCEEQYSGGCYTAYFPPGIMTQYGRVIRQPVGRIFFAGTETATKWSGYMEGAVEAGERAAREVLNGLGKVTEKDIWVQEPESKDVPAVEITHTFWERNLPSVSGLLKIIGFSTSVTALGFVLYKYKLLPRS
In words: hMAO-A inhibition assay. In kind it is biochemical.

Another experiment deals with T2, hMAO-B (Homo sapiens, UniProt P27338).
T2 sequence (P27338 1-520): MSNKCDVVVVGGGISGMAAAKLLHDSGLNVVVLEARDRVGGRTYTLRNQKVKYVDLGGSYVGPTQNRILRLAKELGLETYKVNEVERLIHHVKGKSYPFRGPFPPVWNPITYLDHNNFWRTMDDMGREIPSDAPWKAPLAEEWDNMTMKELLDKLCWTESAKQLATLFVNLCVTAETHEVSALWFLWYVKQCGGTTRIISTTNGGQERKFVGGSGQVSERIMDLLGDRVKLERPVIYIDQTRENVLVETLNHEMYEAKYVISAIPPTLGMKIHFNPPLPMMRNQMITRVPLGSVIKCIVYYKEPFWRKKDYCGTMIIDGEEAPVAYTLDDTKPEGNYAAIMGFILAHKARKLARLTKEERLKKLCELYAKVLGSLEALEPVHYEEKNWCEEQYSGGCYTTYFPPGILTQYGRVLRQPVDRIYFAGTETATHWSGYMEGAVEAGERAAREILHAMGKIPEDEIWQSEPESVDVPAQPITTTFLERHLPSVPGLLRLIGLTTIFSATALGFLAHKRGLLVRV
In words: hMAO-B inhibition assay. In kind it is biochemical. Conditions: for inhibition at 1 µM: read-out: hMAO-B Inhibition (%), at 1 µM.

On to lipopolysaccharide [LPS], for which, in the experiment with LPS-stimulated BV2 cells, the “level of IL-1β compared to the control group” value is 30.4 fold, the “level of NO compared to the control group” value is 11.4 fold and the “level of TNF-α compared to the control group” value was determined as 26.3 fold.

With `O=C(/C=C/c1ccccc1)c1cccs1` [Compound 2, (E)−3-phenyl-1-(thiophen-2-yl)prop-2-en-1-one], the IC50 on hMAO-A was above 40 µM. On hMAO-B, it took 10.6 ± 1.4 µM to reach half-maximal inhibition (IC50) and the inhibition at 1 µM was determined as 23.8%. For the same compound, the “Selectivity Index (SI)” value at hMAO-B (SI = IC50 (hMAO-A) / IC50 (hMAO-B)) is given as above 3.

The compound `COc1ccc(/C=C/C(=O)c2ccc(Cl)s2)cc1OC` [Compound 16, (E)−1-(5-chlorothiophen-2-yl)−3-(3,4-dimethoxyphenyl)prop-2-en-1-one] returned an IC50 at hMAO-A above 40 µM. In addition, at hMAO-B, the inhibition at 1 µM stood at 14.5%.

`COc1ccc(/C=C/C(=O)c2ccc(C)s2)cc1O` [Compound 19, (E)−3-(3-hydroxy-4-methoxyphenyl)−1-(5-methylthiophen-2-yl)prop-2-en-1-one] came in with an IC50 on hMAO-A above 40 µM. Also, the inhibition at 1 µM at hMAO-B was 28.2%.

In turn, `COc1ccc(/C=C/C(=O)c2ccc(Br)s2)cc1OC` [Compound 18, (E)−1-(5-bromothiophen-2-yl)−3-(3,4-dimethoxyphenyl)prop-2-en-1-one] registered an IC50 against hMAO-A above 40 µM. In addition, the inhibition at 1 µM on hMAO-B was determined as 12.3%.

At hMAO-A, `COc1ccc(/C=C/C(=O)c2cccs2)cc1OC` [Compound 10, (E)−3-(3,4-dimethoxyphenyl)−1-(thiophen-2-yl)prop-2-en-1-one] had an IC50 above 40 µM. Further, the inhibition at 1 µM at hMAO-B was below 5%.

`COc1ccc(/C=C/C(=O)c2cccs2)cc1O` [Compound 11, (E)−3-(3-hydroxy-4-methoxyphenyl)−1-(thiophen-2-yl)prop-2-en-1-one]: the IC50 at hMAO-A was above 40 µM. Besides, the inhibition at 1 µM at hMAO-B amounted to 16.6%.

At hMAO-A, `O=C(C=Cc1ccccc1)c1ccccc1` [Compound 1, 1,3-diphenyl-2-propen-1-one, reference compound] registered an IC50 above 40 µM.

On hMAO-A, `COc1ccc(/C=C/C(=O)c2ccco2)cc1O` [Compound 20, (E)−1-(furan-2-yl)−3-(3-hydroxy-4-methoxyphenyl)prop-2-en-1-one] came in with an IC50 above 40 µM. In addition, the inhibition at 1 µM at hMAO-B was below 5%.

Turning to `O=C(/C=C/c1ccc2ccccc2c1)c1cccs1` [Compound 8, (E)−3-(naphthalen-2-yl)−1-(thiophen-2-yl)prop-2-en-1-one], on hMAO-A, the IC50 was above 40 µM. Further, the inhibition at 1 µM on hMAO-B is 27%.

`COc1ccc(/C=C/C(=O)c2ccc[nH]2)cc1O` [Compound 22, (E)−3-(3-hydroxy-4-methoxyphenyl)−1-(1H-pyrrol-2-yl)prop-2-en-1-one] showed an IC50 against hMAO-A above 40 µM. Further, the inhibition at 1 µM on hMAO-B is below 5%.

In turn, `COc1ccc(/C=C/C(=O)c2cccs2)cc1` [Compound 9, (E)−3-(4-methoxyphenyl)−1-(thiophen-2-yl)prop-2-en-1-one] displayed an IC50 against hMAO-A above 40 µM. Moreover, on hMAO-B, the inhibition at 1 µM was found to be 51.7%.

On to `COc1ccc(/C=C/C(=O)c2ccc(C)o2)cc1O` [Compound 21, (E)−3-(3-hydroxy-4-methoxyphenyl)−1-(5-methylfuran-2-yl)prop-2-en-1-one], for which the IC50 at hMAO-A was above 40 µM. For the same compound, on hMAO-B, the inhibition at 1 µM is below 5%.

As a reminder, the IC50 is the concentration needed to halve the response being measured. Higher therefore signals weaker potency in that assay. By inhibition is commonly meant the share of the control response that was lost under treatment.

For the origin of these results see article PMC11906766 (Scientific Reports, 2025).
